# Measured values from different studies.
SMILES,species,matrix,route,dose,notes,Tmax
O=C(Nc1cc(F)c(F)c(F)c1)c1ccc(F)c(S(=O)(=O)NCc2cccc(B(O)O)c2)c1,male Sprague-Dawley rat,plasma,oral,20 mg/kg,,0.38 h
COc1nc(-c2cc(C)c(N[C@@H](C)c3cc(F)cc(F)c3)nn2)ccc1-n1cnc(C)c1,male Sprague-Dawley rat,plasma,oral,5 mg/kg,single dose,5.3 h
Cc1c(-c2ccccc2)cccc1N1C(=O)c2cc(CN[C@H](C(=O)O)C(C)O)c(OCc3cccc(C#N)c3)cc2C1=O (stereo partly shown),Sprague-Dawley rat,plasma,oral,50 mg/kg,,0.53 h
CCc1cc(C(=O)NC)c2nccc(N3CCc4c(cc(Cn5ccnc5)cc4-c4cn(C)nc4C(F)(F)F)C3=O)c2c1,male Sprague-Dawley rat,plasma,oral,50 mg/kg,single dose,0.8 h
Cl.Clc1ccc2c(c1)nc(N1CCNCC1)n2Cc1ccccc1,rat,plasma,oral,5 mg/kg,,0.08 h
CNCc1cc(-c2ccccc2F)n(S(=O)(=O)c2cccnc2)c1,male Sprague-Dawley rat,plasma,oral,10 mg/kg,,1 h
CNC(=O)c1c(C)oc2cc(Oc3ncnc4cc(OC)c(OC)cc34)ccc12,Sprague-Dawley rat,plasma,oral,1 mg/kg,single dose,4.25 h
CNCc1cc(-c2ccccc2F)n(S(=O)(=O)c2cccnc2)c1,Sprague-Dawley rat,plasma,oral,10 mg/kg,,~1.1 h
CC[C@H](C)[C@H](NC(=O)[C@H](Cc1ccccc1)NC(=O)[C@H](CCC(=O)O)NC(=O)[C@H](CCCNC(=N)N)NC(=O)[C@H](C)NC(=O)[C@H](C)NC(=O)[C@H](CCC(N)=O)NC(=O)[C@H](CCC(=O)O)NC(=O)[C@H](CCC(=O)O)NC(=O)[C@H](CC(C)C)NC(=O)[C@H](Cc1ccc(O)cc1)NC(=O)[C@H](CO)NC(=O)[C@H](CO)NC(=O)[C@@H](NC(=O)[C@H](CC(=O)O)NC(=O)[C@H](CO)NC(=O)[C@@H](NC(=O)[C@H](Cc1ccccc1)NC(=O)[C@@H](NC(=O)CNC(=O)[C@H](CCC(=O)O)NC(=O)[C@H](C)NC(=O)CCc1c[nH]cn1)[C@@H](C)O)[C@@H](C)O)C(C)C)C(=O)N[C@@H](C)C(=O)N[C@@H](Cc1c[nH]c2ccccc12)C(=O)N[C@@H](CC(C)C)C(=O)N[C@H](C(=O)N[C@@H](CCCNC(=N)N)C(=O)NCC(=O)N[C@@H](CCCNC(=N)N)C(=O)N[C@@H](CCCCNC(=O)COCCOCCNC(=O)COCCOCCNC(=O)CC[C@H](NC(=O)CCCCCCCCCCCCCCCCC(=O)O)C(=O)O)C(=O)O)C(C)C,rat,plasma,subcutaneous,20 nmol/kg,,10 h
C[C@H](Nc1ncnc2[nH]cnc12)c1cc2cccc(Cl)c2c(=O)n1-c1ccccc1,male Wistar rat,plasma,oral,25 mg/kg,single dose,2 h
N#Cc1[nH]nnc1-c1cccc(-c2cc(F)cc(C(F)(F)F)c2)c1,male Sprague-Dawley rat,plasma,oral,10 mg/kg,,0.8 h
C=CC(=O)N1CC2CC(n3nc(-c4ccc(C(=O)Nc5ccccn5)cc4)c4c(N)ncnc43)CC2C1 (stereo not shown),male Wistar rat,plasma,oral,3 mg/kg,,0.25 h
CC(C)OC(=O)NC1CCN(Cc2cc(Cl)c3cccnc3c2O)CC1,rat,blood,intraperitoneal,30 mg/kg,,3 h
N#Cc1[nH]nnc1-c1cc(Cl)cc(/C=C/c2cccc(C(F)(F)F)c2)c1,male Sprague-Dawley rat,plasma,oral,10 mg/kg,,5.3 h
N#Cc1ccc(Nc2nc(N)cc(Oc3c(F)cc(-c4ccc(C#N)cc4)cc3F)n2)cc1,Sprague-Dawley rat,plasma,intravenous,1 mg/kg,,0.08 h
CCc1nc(C(N)=O)c(Nc2ccc(N3CCC(N4CCN(C)CC4)CC3)c(OC)c2)nc1NC1CCOCC1,male Sprague-Dawley rat,plasma,oral,10 mg/kg,,11 h
